Measured values from ChEMBL document CHEMBL2016433 (Bioorg Med Chem, 2012).
The source made the active and inactive calls.

Experiments:
U-937 [1] = assay: Cytostatic against human U937 cells assessed as reduction in absolute number of total cells after 24 hrs by haemocytometry; type: functional, cell-based
Procedure, shortened: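 U937 cells, 5×10^4 per well in RPMI-1640 with 5% FBS, 2 mM L-glutamine and penicillin-streptomycin, were exposed to 1 in 10 serial dilutions from 100 µM to 1 µM (stocks 20 mM in DMSO or medium), or to vehicle, for 24 h at 37 °C in CO₂. Total cells were counted by haemocytometer; mean and SD of at least three determinations.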

U-937 [2] = assay: Induction of apoptosis in human U937 cells after 24 hrs by acridine orange staining based microscopy; type: functional, cell-based
Procedure, shortened: (§1)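 U937 cells were treated for 24 h at 37 °C with 1–100 µM compound or vehicle, then stained with acridine orange. Over 600 cells were scored by fluorescence microscopy; apoptosis was defined as uniformly stained nuclei with chromatin condensation or nuclear fragmentation. Mean and SD of at least three determinations.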

PBMC [3] = assay: Induction of apoptosis in human PBMC cells assessed as hypodiploid nuclei after 24 hrs by propidium iodide based flow cytometry analysis; type: cell-based
PBMC [4] = assay: Induction of apoptosis in human PBMC cells assessed as hypodiploid nuclei at 1 uM after 48 hrs by propidium iodide based flow cytometry analysis (reference value: 4.7 %); type: cell-based
PBMC [5] = assay: Induction of apoptosis in human PBMC cells assessed as hypodiploid nuclei at 10 uM after 48 hrs by propidium iodide based flow cytometry analysis (reference value: 4.7 %); type: cell-based
PBMC [6] = assay: Induction of apoptosis in human PBMC cells assessed as hypodiploid nuclei at 50 uM after 48 hrs by propidium iodide based flow cytometry analysis (reference value: 4.7 %); type: cell-based
PBMC [7] = assay: Induction of apoptosis in human PBMC cells assessed as hypodiploid nuclei at 100 uM after 48 hrs by propidium iodide based flow cytometry analysis (reference value: 4.7 %); type: cell-based
U-937 [8] = assay: Induction of apoptosis in human U937 cells assessed as hypodiploid nuclei after 24 hrs by propidium iodide based flow cytometry analysis; type: functional, cell-based
U-937 [9] = assay: Induction of apoptosis in human U937 cells assessed as hypodiploid nuclei at 1 uM after 24 hrs by propidium iodide based flow cytometry analysis (reference value: 3.2%); type: functional
U-937 [10] = assay: Induction of apoptosis in human U937 cells assessed as hypodiploid nuclei at 10 uM after 24 hrs by propidium iodide based flow cytometry analysis (reference value: 3.2%); type: functional
U-937 [11] = assay: Induction of apoptosis in human U937 cells assessed as hypodiploid nuclei at 50 uM after 24 hrs by propidium iodide based flow cytometry analysis (reference value: 3.2%); type: functional
U-937 [12] = assay: Induction of apoptosis in human U937 cells assessed as hypodiploid nuclei at 100 uM after 24 hrs by propidium iodide based flow cytometry analysis (reference value: 3.2%); type: functional
MOLT-3 [13] = assay: Cytotoxicity against human MOLT3 cells assessed as cell viability after 24 hrs; type: functional, cell-based; conditions: MOLT-3, 24 h
MOLT-3 [14] = assay: Cytotoxicity against human MOLT3 cells after 24 hrs by trypan blue exclusion assay; type: functional
MOLT-3 [15] = assay: Induction of apoptosis in human MOLT3 cells after 24 hrs by acridine orange staining based fluorescence microscopy; type: functional
Procedure, shortened: (§2)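 HeLa, MOLT-3 and THP-1 cells were treated with increasing concentrations for 24 h, then stained with acridine orange and more than 600 cells scored by fluorescence microscopy for condensed or fragmented nuclei. AC30 is the concentration giving 30% apoptotic cells, from a best-fit curve versus log concentration.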

THP-1 [16] = assay: Cytotoxicity against human THP1 cells assessed as cell viability after 24 hrs; type: functional, cell-based; conditions: THP-1, 24 h
THP-1 [17] = assay: Cytotoxicity against human THP1 cells after 24 hrs by trypan blue exclusion assay; type: functional
THP-1 [18] = assay: Induction of apoptosis in human THP1 cells after 24 hrs by acridine orange staining based fluorescence microscopy; type: functional; procedure, shortened: as §2
HT-29 [19] = assay: Cytotoxicity against human HT-29 cells assessed as cell viability after 48 hrs; type: functional, cell-based; conditions: HT-29, 48 h
Procedure, shortened: (§3)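 HT-29, HepG2 and MCF7 cells were treated in wells with increasing concentrations for 48 h at 37 °C, 5% CO₂. Total cell count was taken by haemocytometer. IC50 is the concentration inhibiting total count by 50%, from a best-fit curve of the value versus log concentration.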

HT-29 [20] = assay: Cytotoxicity against human HT-29 cells after 48 hrs by trypan blue exclusion assay; type: functional
Procedure, shortened: (§4)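 Adherent HT-29, HepG2 and MCF7 cells were seeded in 96 wells with increasing concentrations and incubated 48 h at 37 °C, 5% CO₂. Trypan blue exclusion was done directly in the culture wells. CC30 is the concentration giving 30% cytotoxicity, from a best-fit curve versus log concentration.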

HT-29 [21] = assay: Cytotoxicity against human HT-29 cells assessed as compound concentration causing 30% reduction in formazan product formation after 48 hrs by MTS assay; type: functional; conditions: HT-29, 48 h
Procedure, shortened: (§5)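 HT-29, HepG2 and MCF7 cells were exposed to increasing concentrations for 48 h. MTS reagent was then added directly to the wells, incubated a further 4 h, and absorbance read at 490 nm. MAIC30 is the concentration reducing formazan formation by 30%, from a best-fit curve versus log concentration.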

HepG2 [22] = assay: Cytotoxicity against human HepG2 cells assessed as cell viability after 48 hrs; type: functional, cell-based; conditions: HepG2, 48 h; procedure, shortened: as §3
HepG2 [23] = assay: Cytotoxicity against human HepG2 cells after 48 hrs by trypan blue exclusion assay; type: functional; procedure, shortened: as §4
HepG2 [24] = assay: Cytotoxicity against human HepG2 cells assessed as compound concentration causing 30% reduction in formazan product formation after 48 hrs by MTS assay; type: functional; conditions: HepG2, 48 h; procedure, shortened: as §5
MCF7 [25] = assay: Cytotoxicity against human MCF7 cells assessed as cell viability after 48 hrs; type: functional, cell-based; conditions: MCF7, 48 h; procedure, shortened: as §3
MCF7 [26] = assay: Cytotoxicity against human MCF7 cells after 48 hrs by trypan blue exclusion assay; type: functional; procedure, shortened: as §4
MCF7 [27] = assay: Cytotoxicity against human MCF7 cells assessed as compound concentration causing 30% reduction in formazan product formation after 48 hrs by MTS assay; type: functional; conditions: MCF7, 48 h; procedure, shortened: as §5
U-937 [28] = assay: Cytotoxicity against human U937 cells assessed as induction of cell death at 1 to 100 microM after 24 hrs by trypan blue exclusion method; type: functional, cell-based
U-937 [29] = assay: Induction of apoptosis in human U937 cells at 100 uM after 24 hrs by acridine orange staining based microscopy; type: functional, cell-based; procedure, shortened: as §1
U-937 [30] = assay: Induction of cell death in human U937 cells assessed at 1 to 100 microM after 24 hrs by trypan blue exclusion method relative to untreated control; type: functional
Procedure, shortened: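 U937 cells (5×10^4 per well) exposed for 24 h at 37 °C, 5% CO₂ to 1 in 10 serial dilutions from 1 to 100 µM in RPMI-1640 with 5% FBS. Compounds came from 20 mM stocks in DMSO or medium. Controls got vehicle at equal amounts. Membrane-permeable cells were counted by trypan blue exclusion in a haemocytometer and expressed as percent. Mean and standard deviation from at least three determinations.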

| SMILES | Activity (U-937 [1]) | Activity (U-937 [2]) | IC50 (MOLT-3 [13]) [µM] | CC30 (MOLT-3 [14]) [µM] | AC30 (MOLT-3 [15]) [µM] | IC50 (THP-1 [16]) [µM] | CC30 (THP-1 [17]) [µM] | AC30 (THP-1 [18]) [µM] | Activity (U-937 [28]) | Activity (U-937 [30]) [%] | also measured |
| --- | --- | --- | --- | --- | --- | --- | --- | --- | --- | --- | --- |
| CC(=O)OC[C@H]1O[C@@H](SSCc2cccc(CSS[C@@H]3O[C@H](COC(C)=O)[C@H](OC(C)=O)[C@H](OC(C)=O)[C@H]3OC(C)=O)c2)[C@H](OC(C)=O)[C@@H](OC(C)=O)[C@H]1OC(C)=O | Active | Active | > 100 | 54 | 15 | > 100 | >100 | 92 | Active | – | Activity (PBMC [3]): Non-toxic; Activity (PBMC [4]): 4.9%; Activity (PBMC [5]): 7.4%; Activity (PBMC [6]): 30.9%; Activity (PBMC [7]): 31.2%; Activity (U-937 [8]): Dose-dependent effect; Activity (U-937 [9]): 3.1%; Activity (U-937 [10]): 4.2%; Activity (U-937 [11]): 51%; Activity (U-937 [12]): 91.2%; IC50 (HT-29 [19]): 60 µM; CC30 (HT-29 [20]): >100 µM; IC30 (HT-29 [21]): 12 µM; IC50 (HepG2 [22]): 54 µM; CC30 (HepG2 [23]): 77 µM; IC30 (HepG2 [24]): 41 µM; IC50 (MCF7 [25]): 42 µM; CC30 (MCF7 [26]): >100 µM; IC30 (MCF7 [27]): 61 µM; Activity (U-937 [29]): Active |
| CCc1c(CSS[C@@H]2O[C@H](COC(C)=O)[C@H](OC(C)=O)[C@H](OC(C)=O)[C@H]2OC(C)=O)c(CC)c(CSS[C@@H]2O[C@H](COC(C)=O)[C@H](OC(C)=O)[C@H](OC(C)=O)[C@H]2OC(C)=O)c(CC)c1CSS[C@@H]1O[C@H](COC(C)=O)[C@H](OC(C)=O)[C@H](OC(C)=O)[C@H]1OC(C)=O | Dose-dependent effect | inactive | – | – | – | – | – | – | inactive | 25 | – |
| CC(=O)OC[C@H]1O[C@@H](SSCc2cccc(CSS[C@@H]3O[C@H](COC(C)=O)[C@@H](OC(C)=O)[C@H](OC(C)=O)[C@H]3OC(C)=O)c2)[C@H](OC(C)=O)[C@@H](OC(C)=O)[C@@H]1OC(C)=O | Active | Active | – | – | – | – | – | – | Active | – | – |
| CC(=O)OC[C@H]1O[C@@H](S)[C@H](OC(C)=O)[C@@H](OC(C)=O)[C@H]1OC(C)=O | – | inactive | > 100 | >100 | >100 | > 100 | >100 | >100 | – | – | – |
| CC(=O)OC[C@H]1O[C@@H](SSc2cccc(SS[C@@H]3O[C@H](COC(C)=O)[C@@H](OC(C)=O)[C@H](OC(C)=O)[C@H]3OC(C)=O)c2)[C@H](OC(C)=O)[C@@H](OC(C)=O)[C@@H]1OC(C)=O | – | – | – | – | – | – | – | – | Active | – | – |
| CC(=O)OC[C@H]1O[C@@H](SSCc2c(C)c(CSS[C@@H]3O[C@H](COC(C)=O)[C@@H](OC(C)=O)[C@H](OC(C)=O)[C@H]3OC(C)=O)c(C)c(CSS[C@@H]3O[C@H](COC(C)=O)[C@@H](OC(C)=O)[C@H](OC(C)=O)[C@H]3OC(C)=O)c2C)[C@H](OC(C)=O)[C@@H](OC(C)=O)[C@@H]1OC(C)=O | – | inactive | – | – | – | – | – | – | Active | 25 | – |
